Assay results as given in ChEMBL document CHEMBL1145212, “Fluorinated diaryl sulfides as serotonin transporter ligands: synthesis, structure-activity relationship study, and in vivo evaluation of fluorine-18-labeled compounds as PET imaging agents” (J Med Chem, 2005).

Assays:
Assay type in all cases: cell-based
[1] = molecular target: Sodium-dependent serotonin transporter (Homo sapiens, UniProt P31645); experiment: In vitro displacement of [3H]paroxetine from human serotonin transporter expressed in HEK293 cells
Chain of Sodium-dependent serotonin transporter (P31645 whole entry): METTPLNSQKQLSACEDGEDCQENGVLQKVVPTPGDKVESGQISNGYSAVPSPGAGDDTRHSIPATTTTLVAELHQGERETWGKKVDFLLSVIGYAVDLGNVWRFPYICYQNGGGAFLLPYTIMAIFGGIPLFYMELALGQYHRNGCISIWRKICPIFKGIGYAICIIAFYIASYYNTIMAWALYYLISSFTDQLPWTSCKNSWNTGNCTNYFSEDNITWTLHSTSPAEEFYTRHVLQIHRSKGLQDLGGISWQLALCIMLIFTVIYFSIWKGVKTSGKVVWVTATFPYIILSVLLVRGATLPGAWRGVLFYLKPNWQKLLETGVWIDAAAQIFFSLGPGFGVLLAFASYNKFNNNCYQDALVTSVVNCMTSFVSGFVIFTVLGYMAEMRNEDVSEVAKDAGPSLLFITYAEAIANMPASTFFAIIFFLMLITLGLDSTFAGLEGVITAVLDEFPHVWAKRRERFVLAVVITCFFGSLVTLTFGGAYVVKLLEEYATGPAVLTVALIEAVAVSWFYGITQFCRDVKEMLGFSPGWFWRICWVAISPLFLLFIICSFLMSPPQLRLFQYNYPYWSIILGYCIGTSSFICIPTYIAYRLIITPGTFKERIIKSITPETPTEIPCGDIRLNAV

[2] = molecular target: Sodium-dependent noradrenaline transporter (Homo sapiens, UniProt P23975); experiment: In vitro displacement of [3H]nisoxetine from human norepinephrine transporter expressed in HEK293 cells
Chain of Sodium-dependent noradrenaline transporter (P23975 whole entry): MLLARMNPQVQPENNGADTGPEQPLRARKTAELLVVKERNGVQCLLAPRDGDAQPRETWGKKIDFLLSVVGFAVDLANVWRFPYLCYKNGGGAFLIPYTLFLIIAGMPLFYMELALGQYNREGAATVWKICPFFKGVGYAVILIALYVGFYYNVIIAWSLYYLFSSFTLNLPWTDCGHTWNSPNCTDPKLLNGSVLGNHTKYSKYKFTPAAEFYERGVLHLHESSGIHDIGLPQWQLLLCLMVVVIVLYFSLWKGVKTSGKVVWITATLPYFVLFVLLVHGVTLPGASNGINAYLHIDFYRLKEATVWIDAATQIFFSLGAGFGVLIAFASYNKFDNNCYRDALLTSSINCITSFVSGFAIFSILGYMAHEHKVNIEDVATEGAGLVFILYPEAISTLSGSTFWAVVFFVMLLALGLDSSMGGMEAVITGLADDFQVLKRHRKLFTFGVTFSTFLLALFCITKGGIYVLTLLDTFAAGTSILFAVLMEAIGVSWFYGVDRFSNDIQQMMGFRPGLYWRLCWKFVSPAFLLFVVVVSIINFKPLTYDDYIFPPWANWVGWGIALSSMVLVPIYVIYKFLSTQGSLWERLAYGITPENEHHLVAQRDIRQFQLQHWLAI
Procedure, shortened: (§1)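 Competitive binding using cloned human transporters expressed in HEK-293 cells. NET was labelled with [³H]nisoxetine and DAT with [³H]GBR12935, following a previously published procedure.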

[3] = molecular target: Sodium-dependent dopamine transporter (Homo sapiens, UniProt Q01959); experiment: In vitro displacement of [3H]GBR-12935 from human dopamine transporter expressed in HEK293 cells; procedure, shortened: as §1
Chain of Sodium-dependent dopamine transporter (Q01959 whole entry): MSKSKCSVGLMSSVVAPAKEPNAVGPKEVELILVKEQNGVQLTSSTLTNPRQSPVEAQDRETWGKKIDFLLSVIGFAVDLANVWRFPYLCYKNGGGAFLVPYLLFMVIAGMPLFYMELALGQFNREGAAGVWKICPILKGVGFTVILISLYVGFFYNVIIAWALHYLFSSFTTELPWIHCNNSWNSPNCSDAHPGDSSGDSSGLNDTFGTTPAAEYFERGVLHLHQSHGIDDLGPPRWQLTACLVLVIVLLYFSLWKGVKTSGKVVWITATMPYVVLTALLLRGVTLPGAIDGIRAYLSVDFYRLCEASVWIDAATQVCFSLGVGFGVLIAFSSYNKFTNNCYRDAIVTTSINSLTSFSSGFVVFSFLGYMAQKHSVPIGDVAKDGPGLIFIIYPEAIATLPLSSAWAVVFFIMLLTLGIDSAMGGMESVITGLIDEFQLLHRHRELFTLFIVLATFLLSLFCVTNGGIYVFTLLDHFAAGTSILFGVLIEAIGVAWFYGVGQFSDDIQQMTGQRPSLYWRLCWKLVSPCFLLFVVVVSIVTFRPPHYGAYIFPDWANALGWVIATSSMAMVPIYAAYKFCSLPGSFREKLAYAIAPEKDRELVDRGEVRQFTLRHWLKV

Ki [1]: 0.8 nM
Ki [2]: 787 nM
Ki [3]: 3610 nM
SMILES: CN(C)Cc1ccccc1Sc1ccc(CO)cc1N
